Drawing on ChEMBL document CHEMBL1123734, “Resolution, absolute stereochemistry, and enantioselective activity of nomifensine and hexahydro-1H-indeno[1,2-b]pyridines” (J Med Chem, 1987), this text covers ED50, IC50 and LD50 for nine compounds.

Broadly, the ED50 is the dose at which the effect has come halfway, by size or by number of responders. In general, IC50 refers to the concentration that gives 50% inhibition. The low end stands for greater potency in that assay, the high end for weaker potency in that assay. By LD50 is commonly meant the dose at which mortality reaches 50%. Read a high LD50 as a less toxic substance.

Molecules are shown by their SMILES. “And” between values parts separate entries of the source, which are not always exact repeats. Equal values may be shown once.

For series [1], the system named is Mus musculus. The series is described as follows: Antidepressant potential was assessed by the potentiation of yohimbine-induced toxicity in mice by intraperitoneal administration; Inactive. Format: functional. The following applies: ip. Summed up: (§1)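 Male NMRI mice (SPF-71, KF), 20-30 g, were randomized into groups of 10. Compounds were dissolved in 1% methylcellulose, dosed at 10 mL/kg, and given ip 30 min before yohimbine hydrochloride (20 mg/kg sc). Deaths were counted after 18 h. ED50 was the dose at which 50% of animals died.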

For series [2], the species on record is Rattus norvegicus. The series can be described thus: In vitro inhibition of [3H]5-HT uptake into rat whole brain. In kind it is functional, organism-based.
Series [3] deals with Mus musculus. The series can be described thus: Antidepressant potential was assessed by the prevention of tetrabenazine-induced ptosis in mice by intraperitoneal administration. Format: functional. The procedure, abridged:
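Male NMRI mice (SPF-71, KF), 20-30 g, randomly assigned to groups of 10. Compounds dissolved in 1% methylcellulose and given ip at 10 mL/kg body weight. Ptosis procedure follows an earlier cited method.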

For series [4], the species on record is Rattus norvegicus. The series can be described thus: In vitro inhibition of [14C]norepinephrine uptake into rat hypothalamus. In kind it is functional, organism-based.
Series [5] can be described thus: (§2) Lethal dose (toxicity) was determined by intraperitoneal administration in mice. In kind it is organism-based. The following applies: mouse, in vivo, ip. Summed up:
(§3)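 Male NMRI mice (SPF-71, KF), 20-30 g, randomly assigned to groups of 10. Compounds were dissolved in 1% methylcellulose and given intraperitoneally at 10 mL/kg body weight.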

The subject of series [6] is Mus musculus. The series is described as §2. Format: organism-based. The following applies: in vivo, ip. Summed up:
as §3

The species named for series [7] is Rattus norvegicus. The series is described as follows: In vitro inhibition of [3H]dopamine uptake into rat corpus striatum. Format: functional, organism-based.
Series [8] deals with Mus musculus. The series can be described thus: Antidepressant potential was assessed by the potentiation of yohimbine-induced toxicity in mice by intraperitoneal administration. In kind it is functional. The procedure, abridged: as §1
For series [9], the system named is Mus musculus. The series is described as follows: Antidepressant potential was assessed by the prevention of tetrabenazine-induced ptosis in mice by intraperitoneal administration; Inactive. Format: functional. The following applies: ip.
In series [10] the test system is Mus musculus. The series is described as follows: Antidepressant potential was assessed by the potentiation of yohimbine-induced toxicity in mice by intraperitoneal administration. Format: functional. The procedure, abridged: as §1
Series [11] concerns Mus musculus. The series is described as follows: (§4) Lethal dose (toxicity) was determined by intraperitoneal administration in mice. In kind it is organism-based. The following applies: in vivo, ip. The procedure, abridged:
as §3

Series [12] deals with Mus musculus. The series is described as follows: Antidepressant potential was assessed by the prevention of tetrabenazine-induced ptosis in mice by intraperitoneal administration. In kind it is functional.
A short description of series [13]: as §4. Format: organism-based. As to conditions: mouse, in vivo, ip. The procedure, abridged: as §3
Where [14] appears, read: Mus musculus, ip, read-out: ED50.

Consider `CCCN1CCC[C@@H]2[C@@H](c3ccccc3)c3ccccc3[C@@H]21`, for which the median effective dose (ED50) worked out at 5 mg/kg in the series on Mus musculus [1], 0.4 mg/kg in the series on Mus musculus [3] (setting [14]), 1.2 mg/kg in the series on Mus musculus [8] and 5 mg/kg with Mus musculus [9]. For the same compound, the IC50 in the series listed under Rattus norvegicus [2] is over 10000 nM; in the series listed under Rattus norvegicus [4], 36 nM and 200 nM; in the series filed under Rattus norvegicus [7], 40 nM and 200 nM. Besides, the 50% lethal dose (LD50) is 39 mg/kg in [5] and 35 mg/kg in the series on Mus musculus [6].

As to `CN1Cc2c(N)cccc2C(c2ccccc2)C1` (stereo in doubt; (-)) [NOMIFENSINE], the median effective dose (ED50) in the series with Mus musculus [10] was found to be 20.2 mg/kg. This compound also gave a 50% lethal dose (LD50) in the series with Mus musculus [11] of 170 mg/kg.

Regarding `CN1CCC[C@@H]2[C@@H](c3ccccc3)c3ccccc3[C@@H]21` (racemic), the IC50 in the series filed under Rattus norvegicus [2] turned out to be 10000 nM; in the series listed under Rattus norvegicus [4], 120 nM; in the series listed under Rattus norvegicus [7], 100 nM. In addition, the ED50 in the series with Mus musculus [3] (setting [14]) is 0.4 mg/kg; in the series on Mus musculus [8] (setting [14]), 1.3 mg/kg. The compound also yielded an LD50 in series [5] of 46.7 mg/kg.

On to `CN1Cc2c(N)cccc2C(c2ccccc2)C1` (stereo in doubt; (+)) [NOMIFENSINE], for which the median effective dose (ED50) in the series on Mus musculus [10] stood at 0.55 mg/kg. In the series on Mus musculus [11], the LD50 was 49.5 mg/kg.

With `Nc1ccc([C@H]2c3ccccc3[C@@H]3NCCC[C@H]23)cc1` (racemic), the results for the median effective dose (ED50) in the series on Mus musculus [10] and in the series with Mus musculus [12] were 0.06 mg/kg and 0.044 mg/kg, respectively. The concentration for half-maximal inhibition (IC50) in the series filed under Rattus norvegicus [4] was determined as 18 nM; in the series listed under Rattus norvegicus [7] it was 44 nM. In the series with Mus musculus [11], this compound displayed an LD50 of 37 mg/kg.

Turning to `CCCN1CCC[C@@H]2[C@@H](c3ccccc3)c3ccccc3[C@@H]21` (racemic), the IC50 is over 10000 nM in the series listed under Rattus norvegicus [2], 410 nM in the series filed under Rattus norvegicus [4] and 110 nM in the series filed under Rattus norvegicus [7]. Further, the ED50 worked out at 0.8 mg/kg in the series with Mus musculus [3] and 3.5 mg/kg with Mus musculus [8]. The compound further showed an LD50 in the series on Mus musculus [6] of 57 mg/kg.

In the case of `CN1CCC[C@@H]2[C@@H](c3ccccc3)c3ccccc3[C@@H]21`, the median effective dose (ED50) stood at 5 mg/kg in the series on Mus musculus [1], 0.37 mg/kg in the series on Mus musculus [3], 0.86 mg/kg in the series with Mus musculus [8] and 10 mg/kg in the series on Mus musculus [9]. In addition, the half-maximal inhibitory concentration (IC50) in the series listed under Rattus norvegicus [4] is 500 nM and 60 nM; in the series filed under Rattus norvegicus [7] it was 300 nM. Moreover, in the series with Mus musculus [6], the median lethal dose (LD50) is 72 mg/kg and 91 mg/kg.

Consider `CN1Cc2c(N)cccc2C(c2ccccc2)C1` (racemic) [NOMIFENSINE], for which the median effective dose (ED50) with Mus musculus [10] came out at 1.1 mg/kg. For the same compound, the 50% lethal dose (LD50) in the series with Mus musculus [11] is 141 mg/kg.

Regarding `Nc1ccc([C@H]2c3ccccc3[C@@H]3NCCC[C@H]23)cc1`, the IC50 in the series listed under Rattus norvegicus [2] (Rattus norvegicus, 1 h) is over 10000 nM; in the series listed under Rattus norvegicus [4] it was 5 nM and 15 nM; in the series listed under Rattus norvegicus [7] it was 20 nM and 50 nM. In addition, the ED50 in the series on Mus musculus [10] is 0.07 mg/kg and 0.15 mg/kg. Also, the LD50 in series [5] turned out to be 78 mg/kg; in series [13] it was 43 mg/kg.
